ChEMBL document CHEMBL2380301, “Chemotherapy of leishmaniasis. Part XII: design, synthesis and bioevaluation of novel triazole integrated phenyl heteroterpenoids as antileishmanial agents” (Bioorg Med Chem Lett, 2013)

Key:
Leishmania donovani [1] = assay: Antileishmanial activity against amastigotes of Leishmania donovani assessed as inhibition of parasite growth after 72 hrs by luciferase reporter assay; format: functional, organism-based
Procedure, shortened: (§1)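 J-774A.1 murine macrophages (4 × 10³/well) were seeded and grown 24 h, then infected with luciferase-transfected L. donovani promastigotes (4 × 10⁴/well) that transformed intracellularly into amastigotes. Compounds at […] were added for 72 h. After supernatant removal, cells were taken up in PBS with Steady-Glo and luminescence read. Inhibition was calculated against untreated controls. IC50 is the mean of two independent experiments.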

[2] = Selectivity index, ratio of CC50 for african green monkey Vero cells to IC50 for amastigotes of Leishmania donovani; format: functional
Procedure, shortened: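 Ratio of CC50 on Vero cells (72 h MTT) to IC50 on intramacrophage L. donovani amastigotes in luciferase-expressing J-774A.1 infections (72 h). Both values are means of two independent experiments.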

[3] = Cytotoxicity against african green monkey Vero cells after 72 hrs by MTT assay; format: cell-based; conditions: chlorocebus sabaeus
Procedure, shortened: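 Vero monkey kidney […] were exposed to compounds for 72 h, and viable cells were detected with MTT by a modified Mosmann method. CC50 is the mean of two independent experiments.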

Leishmania donovani [4] = assay: Antileishmanial activity against amastigotes of Leishmania donovani assessed as inhibition of parasite growth at 40 uM after 72 hrs by luciferase reporter assay; format: functional; procedure, shortened: as §1
Leishmania donovani [5] = assay: Antileishmanial activity against Leishmania donovani infected in golden hamster assessed as inhibition of parasite multiplication at 50 mg/kg, ip qd for 5 days measured on day 7; format: functional; conditions: route intraperitoneal
Procedure, shortened: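 Inbred golden hamsters of either sex, 40–45 g, infected intracardiacally with 1 × 10⁷ L. donovani amastigotes per animal. Dosing was 50 mg/kg ip for 5 days. Biopsies were taken on day 7 after the last dose and amastigotes counted by Giemsa staining. Counts were compared between treated and untreated animals and with the initial count in treated animals, and expressed as per cent inhibition.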

| Structure (SMILES) | IC50 (Leishmania donovani [1]) [µM] | Ratio CC50/IC50 [2] | CC50 at 72 h [3] [µM] | inhibition at 40 µM (Leishmania donovani [4]) [%] | inhibition in vivo at 50 mg/kg (Leishmania donovani [5]) [%] |
| --- | --- | --- | --- | --- | --- |
| CC1=C(/C=C/C2=NN(c3ccc(F)cc3)C(c3ccc(-n4cncn4)cc3)C2)C(C)(C)CCC1 (centres undefined) | 12.4 | 5 | 58.6 | 98.7 |  |
| CC1=C(/C=C/C(=O)/C=C/c2ccc(-n3cncn3)cc2)C(C)(C)CCC1 | 15.3 | 5 | 72.4 | 100 |  |
| CCCCCCCCCCCCCCCCOP(=O)([O-])OCC[N+](C)(C)C [MILTEFOSINE] | 8.6 | 6 | 54.7 | 100 |  |
| Clc1ccc(COC(Cn2ccnc2)c2ccc(Cl)cc2Cl)c(Cl)c1 (centres undefined) [MICONAZOLE] | 5.4 | 7 | 37.4 | 100 |  |
| CC1=CCCC(C)(C)C1/C=C/C1=NN(c2ccc(F)cc2)C(c2ccc(-n3cncn3)cc2)C1 (centres undefined) | 16.9 | 4 | 72.2 | 90.5 |  |
| CC1=CCCC(C)(C)C1/C=C/C1=NN(c2ccccc2)C(c2ccc(-n3cncn3)cc2)C1 (centres undefined) | 9.2 | 32 | 296 | 98 | 58 |
| CC1=C(/C=C/C2=NN(c3ccccc3)C(c3ccc(-n4cncn4)cc3)C2)C(C)(C)CCC1 (centres undefined) | 6.4 | 18 | 112 | 100 | 79 |
| CC1=CCCC(C)(C)C1/C=C/C(=O)/C=C/c1ccc(-n2cncn2)cc1 (centres undefined) | 11.6 | 3 | 38.5 | 98.2 |  |
